# ChEMBL document CHEMBL4689842, “EUbOPEN Chemogenomics Library wave 1” (2021)
# “And” between values parts separate entries of the source, which are not always exact repeats. Equal values may be shown once.
# What was measured:
# [1] = tested on: HEK-293T; assay: Multiplex assay against HEK293T; assay type: toxicity, cell-based; settings: human;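 on Population Tubulin-Different-Phenotype (%): share of the cells with healthy nuclei that show this phenotype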
# Summary of the method: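 Phenotypes for tubulin, mitochondrial mass and membrane permeability are expressed as per cents of healthy-nucleus cells. Cells were stained live at seeding with Hoechst33342, BioTracker Green Microtubule Cytoskeleton Dye, MitoTracker Red and Annexin V Alexa Fluor 680, then imaged after compound addition on a CQ1 microscope at 37°C and 5% CO2. Machine-learning gating in CellPathfinder separated Hoechst high-intensity objects from normal cells, divided normal cells by nuclear state (healthy, pyknosed, fragmented) and divided pyknosed cells into mitotic or apoptotic.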
# [2] = tested on: Fibroblast; assay: Incucyte cell viability with human fibroblast; assay type: toxicity, cell-based; settings: 10 µM, compound concentration 10 uM; further: filed as whole numbers so only -1 and 0 and 1 occur
# [3] = 12 h, 1 µM, compound concentration 1 uM, replicate 1
# [4] = 12 h, 1 µM, compound concentration 1 uM, replicate 2
# [5] = 12 h, 10 µM, compound concentration 10 uM, replicate 1
# [6] = 12 h, 10 µM, compound concentration 10 uM, replicate 2
# [7] = 24 h, 1 µM, compound concentration 1 uM, replicate 1
# [8] = 24 h, 1 µM, compound concentration 1 uM, replicate 2
# [9] = 24 h, 10 µM, compound concentration 10 uM, replicate 1
# [10] = 24 h, 10 µM, compound concentration 10 uM, replicate 2
# [11] = 48 h, 10 µM, compound concentration 10 uM, replicate 1
# [12] = 48 h, 10 µM, compound concentration 10 uM, replicate 2
# [13] = 0 h, replicate number 1, timepoint 0 hours
# [14] = 6 h, replicate number 1, timepoint 6 hours
# [15] = 12 h, replicate number 1, timepoint 12 hours
# [16] = 18 h, replicate number 1, timepoint 18 hours
# [17] = 24 h, replicate number 1, timepoint 24 hours
compound,measurement,setting,value
CC(C)Oc1ccc(C(=O)N[C@H](CNC(=O)CN(C)C)Cc2ccc(-c3cn4cccc([C@H](C)O)c4n3)cc2)cc1Cl [GSK-923295A],Population Apoptotic (%),[1]; [3],15%
same,Population Fragmented Nuclei (%),[1]; [3],9%
same,Population Healthy Nuclei (%),[1]; [3],61%
same,Population Hoechst High Intensity Objects (%),[1]; [3],8%
same,Population Membrane Permeable-Phenotype (%),[1]; [3],6%
same,Population Mitochondria Different-Phenotype (%),[1]; [3],10%
same,Population Mitotic Cells (%),[1]; [3],84%
same,Population Normal (%),[1]; [3],91%
same,Population Pyknosed Nuclei (%),[1]; [3],28%
same,Population Tubulin-Different-Phenotype (%),[1]; [3],15%
same,Total Cell Count,[1]; [3],623
same,Population Apoptotic (%),[1]; [4],7%
same,Population Fragmented Nuclei (%),[1]; [4],6%
same,Population Healthy Nuclei (%),[1]; [4],69%
same,Population Hoechst High Intensity Objects (%),[1]; [4],2%
same,Population Membrane Permeable-Phenotype (%),[1]; [4],3%
same,Population Mitochondria Different-Phenotype (%),[1]; [4],12%
same,Population Mitotic Cells (%),[1]; [4],92%
same,Population Normal (%),[1]; [4],97%
same,Population Pyknosed Nuclei (%),[1]; [4],24%
same,Population Tubulin-Different-Phenotype (%),[1]; [4],25%
same,Total Cell Count,[1]; [4],1239
same,Population Apoptotic (%),[1]; [5],33% and 93%
same,Population Fragmented Nuclei (%),[1]; [5],22% and 19%
same,Population Healthy Nuclei (%),[1]; [5],37% and 22%
same,Population Hoechst High Intensity Objects (%),[1]; [5],20% and 23%
same,Population Normal (%),[1]; [5],79% and 76%
same,Population Pyknosed Nuclei (%),[1]; [5],39% and 58%
same,Population Tubulin-Different-Phenotype (%),[1]; [5],82% and 100%
same,Population Healthy Nuclei (%),[1]; [6],28% and 73%
same,Population Hoechst High Intensity Objects (%),[1]; [6],4%
same,Population Membrane Permeable-Phenotype (%),[1]; [6],13% and 21%
same,Population Mitochondria Different-Phenotype (%),[1]; [6],86% and 42%
same,Population Mitotic Cells (%),[1]; [6],32% and 82%
same,Population Normal (%),[1]; [6],95%
same,Population Pyknosed Nuclei (%),[1]; [6],62% and 24%
same,Population Tubulin-Different-Phenotype (%),[1]; [6],94% and 98%
same,Population Apoptotic (%),[1]; [7],10%
same,Population Fragmented Nuclei (%),[1]; [7],10%
same,Population Healthy Nuclei (%),[1]; [7],65%
same,Population Hoechst High Intensity Objects (%),[1]; [7],7%
same,Population Membrane Permeable-Phenotype (%),[1]; [7],6%
same,Population Mitochondria Different-Phenotype (%),[1]; [7],11%
same,Population Mitotic Cells (%),[1]; [7],90%
same,Population Normal (%),[1]; [7],92%
same,Population Pyknosed Nuclei (%),[1]; [7],24%
same,Population Tubulin-Different-Phenotype (%),[1]; [7],23%
same,Total Cell Count,[1]; [7],668
same,Population Apoptotic (%),[1]; [8],12%
same,Population Fragmented Nuclei (%),[1]; [8],13%
same,Population Healthy Nuclei (%),[1]; [8],77%
same,Population Hoechst High Intensity Objects (%),[1]; [8],4%
same,Population Membrane Permeable-Phenotype (%),[1]; [8],4%
same,Population Mitochondria Different-Phenotype (%),[1]; [8],8%
same,Population Mitotic Cells (%),[1]; [8],87%
same,Population Normal (%),[1]; [8],95%
same,Population Pyknosed Nuclei (%),[1]; [8],8%
same,Population Tubulin-Different-Phenotype (%),[1]; [8],28%
same,Total Cell Count,[1]; [8],1632
same,Population Apoptotic (%),[1]; [9],92% and 41%
same,Population Fragmented Nuclei (%),[1]; [9],19%
same,Population Healthy Nuclei (%),[1]; [9],33% and 54%
same,Population Hoechst High Intensity Objects (%),[1]; [9],22% and 18%
same,Population Membrane Permeable-Phenotype (%),[1]; [9],0% and 19%
same,Population Mitochondria Different-Phenotype (%),[1]; [9],100% and 41%
same,Population Normal (%),[1]; [9],77% and 81%
same,Population Pyknosed Nuclei (%),[1]; [9],47% and 26%
same,Population Tubulin-Different-Phenotype (%),[1]; [9],91%
same,Population Fragmented Nuclei (%),[1]; [10],8% and 4%
same,Population Healthy Nuclei (%),[1]; [10],39% and 72%
same,Population Hoechst High Intensity Objects (%),[1]; [10],4% and 7%
same,Population Mitochondria Different-Phenotype (%),[1]; [10],94% and 40%
same,Population Normal (%),[1]; [10],95% and 92%
same,Population Pyknosed Nuclei (%),[1]; [10],51% and 22%
same,Population Tubulin-Different-Phenotype (%),[1]; [10],96% and 98%
same,Population Apoptotic (%),[1]; [11],87%
same,Population Fragmented Nuclei (%),[1]; [11],23%
same,Population Healthy Nuclei (%),[1]; [11],46%
same,Population Hoechst High Intensity Objects (%),[1]; [11],30%
same,Population Membrane Permeable-Phenotype (%),[1]; [11],3%
same,Population Mitochondria Different-Phenotype (%),[1]; [11],100%
same,Population Mitotic Cells (%),[1]; [11],12%
same,Population Normal (%),[1]; [11],69%
same,Population Pyknosed Nuclei (%),[1]; [11],29%
same,Population Tubulin-Different-Phenotype (%),[1]; [11],88%
same,Total Cell Count,[1]; [11],156
same,Population Apoptotic (%),[1]; [12],75%
same,Population Fragmented Nuclei (%),[1]; [12],10%
same,Population Healthy Nuclei (%),[1]; [12],53%
same,Population Hoechst High Intensity Objects (%),[1]; [12],15%
same,Population Membrane Permeable-Phenotype (%),[1]; [12],9%
same,Population Mitochondria Different-Phenotype (%),[1]; [12],86%
same,Population Mitotic Cells (%),[1]; [12],24%
same,Population Normal (%),[1]; [12],84%
same,Population Pyknosed Nuclei (%),[1]; [12],35%
same,Population Tubulin-Different-Phenotype (%),[1]; [12],97%
same,Total Cell Count,[1]; [12],164
same,Growth Rate,[2]; [13],0
same,Growth Rate,"[2]; 0 h, replicate number 2, timepoint 0 hours",1
same,Growth Rate,[2]; [14],0
same,Growth Rate,[2]; [15],0
same,Growth Rate,[2]; [16],0
same,Growth Rate,[2]; [17],0
CCOc1cc2ncc(C#N)c(Nc3ccc(OCc4cccc(F)c4)c(Cl)c3)c2cc1NC(=O)/C=C/CN(C)C [HKI-357],Population Apoptotic (%),[1]; [3],18%
same,Population Fragmented Nuclei (%),[1]; [3],19%
same,Population Healthy Nuclei (%),[1]; [3],59%
same,Population Hoechst High Intensity Objects (%),[1]; [3],13%
same,Population Membrane Permeable-Phenotype (%),[1]; [3],4%
same,Population Mitochondria Different-Phenotype (%),[1]; [3],8%
same,Population Mitotic Cells (%),[1]; [3],81%
same,Population Normal (%),[1]; [3],86%
same,Population Pyknosed Nuclei (%),[1]; [3],21%
same,Population Tubulin-Different-Phenotype (%),[1]; [3],4%
same,Total Cell Count,[1]; [3],555
same,Population Apoptotic (%),[1]; [4],10%
same,Population Fragmented Nuclei (%),[1]; [4],7%
same,Population Healthy Nuclei (%),[1]; [4],87%
same,Population Hoechst High Intensity Objects (%),[1]; [4],1%
same,Population Membrane Permeable-Phenotype (%),[1]; [4],1%
same,Population Mitochondria Different-Phenotype (%),[1]; [4],10%
same,Population Mitotic Cells (%),[1]; [4],89%
same,Population Normal (%),[1]; [4],98%
same,Population Pyknosed Nuclei (%),[1]; [4],5%
same,Population Tubulin-Different-Phenotype (%),[1]; [4],7%
same,Total Cell Count,[1]; [4],1619
same,Population Apoptotic (%),[1]; [5],31%
same,Population Fragmented Nuclei (%),[1]; [5],13%
same,Population Healthy Nuclei (%),[1]; [5],50%
same,Population Hoechst High Intensity Objects (%),[1]; [5],10%
same,Population Membrane Permeable-Phenotype (%),[1]; [5],19%
same,Population Mitochondria Different-Phenotype (%),[1]; [5],16%
same,Population Mitotic Cells (%),[1]; [5],68%
same,Population Normal (%),[1]; [5],89%
same,Population Pyknosed Nuclei (%),[1]; [5],35%
same,Population Tubulin-Different-Phenotype (%),[1]; [5],61%
same,Total Cell Count,[1]; [5],591
same,Population Apoptotic (%),[1]; [6],14%
same,Population Fragmented Nuclei (%),[1]; [6],3%
same,Population Healthy Nuclei (%),[1]; [6],83%
same,Population Hoechst High Intensity Objects (%),[1]; [6],2%
same,Population Membrane Permeable-Phenotype (%),[1]; [6],11%
same,Population Mitochondria Different-Phenotype (%),[1]; [6],23%
same,Population Mitotic Cells (%),[1]; [6],85%
same,Population Normal (%),[1]; [6],97%
same,Population Pyknosed Nuclei (%),[1]; [6],12%
same,Population Tubulin-Different-Phenotype (%),[1]; [6],78%
same,Total Cell Count,[1]; [6],1328
same,Population Apoptotic (%),[1]; [7],31%
same,Population Fragmented Nuclei (%),[1]; [7],14%
same,Population Healthy Nuclei (%),[1]; [7],74%
same,Population Hoechst High Intensity Objects (%),[1]; [7],8%
same,Population Membrane Permeable-Phenotype (%),[1]; [7],7%
same,Population Mitochondria Different-Phenotype (%),[1]; [7],5%
same,Population Mitotic Cells (%),[1]; [7],68%
same,Population Normal (%),[1]; [7],91%
same,Population Pyknosed Nuclei (%),[1]; [7],11%
same,Population Tubulin-Different-Phenotype (%),[1]; [7],9%
same,Total Cell Count,[1]; [7],612
same,Population Apoptotic (%),[1]; [8],4%
same,Population Fragmented Nuclei (%),[1]; [8],26%
same,Population Healthy Nuclei (%),[1]; [8],71%
same,Population Hoechst High Intensity Objects (%),[1]; [8],2%
same,Population Membrane Permeable-Phenotype (%),[1]; [8],4%
same,Population Mitochondria Different-Phenotype (%),[1]; [8],2%
same,Population Mitotic Cells (%),[1]; [8],96%
same,Population Normal (%),[1]; [8],97%
same,Population Pyknosed Nuclei (%),[1]; [8],1%
same,Population Tubulin-Different-Phenotype (%),[1]; [8],8%
same,Total Cell Count,[1]; [8],2811
same,Population Apoptotic (%),[1]; [9],28%
same,Population Fragmented Nuclei (%),[1]; [9],12%
same,Population Healthy Nuclei (%),[1]; [9],59%
same,Population Hoechst High Intensity Objects (%),[1]; [9],8%
same,Population Membrane Permeable-Phenotype (%),[1]; [9],10%
same,Population Mitochondria Different-Phenotype (%),[1]; [9],17%
same,Population Mitotic Cells (%),[1]; [9],71%
same,Population Normal (%),[1]; [9],91%
same,Population Pyknosed Nuclei (%),[1]; [9],28%
same,Population Tubulin-Different-Phenotype (%),[1]; [9],72%
same,Total Cell Count,[1]; [9],592
same,Population Apoptotic (%),[1]; [10],11%
same,Population Fragmented Nuclei (%),[1]; [10],11%
same,Population Healthy Nuclei (%),[1]; [10],81%
same,Population Hoechst High Intensity Objects (%),[1]; [10],3%
same,Population Membrane Permeable-Phenotype (%),[1]; [10],12%
same,Population Mitochondria Different-Phenotype (%),[1]; [10],9%
same,Population Mitotic Cells (%),[1]; [10],88%
same,Population Normal (%),[1]; [10],96%
same,Population Pyknosed Nuclei (%),[1]; [10],6%
same,Population Tubulin-Different-Phenotype (%),[1]; [10],70%
same,Total Cell Count,[1]; [10],1894
same,Growth Rate,[2]; [13],0
same,Growth Rate,[2]; [14],0
same,Growth Rate,[2]; [15],0
same,Growth Rate,[2]; [16],0
same,Growth Rate,[2]; [17],0
